By IC50 is commonly meant the concentration needed to halve the response being measured.

The target in one assay is CDK2 (Homo sapiens, UniProt P24941). The assay is described as follows: ADP-Glo Kinase Assay, cell-free detection of CDK2 activity. The format is biochemical. A general note: ADP-Glo turns the ADP formed in a reaction into a luminescent signal.
The subject of a further assay is A549. The assay can be described thus: MTT anti-tumour cell proliferation in vitro, A549. The format is cell-based. The note with it: Homo sapiens, A549, 36 h, read-out: Cells IC50 (μM) A549. A digest of the protocol:
(§1)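 Cells grown in RPMI1640 with 10% foetal bovine serum at 37 °C, 5% CO2. Seeded at 5000/well in triplicate and allowed 6 h to adhere. Treated with a concentration series of test compound for 36 h. Reference CDK inhibitor at the same concentrations served as positive control, and DMSO as negative control. Stained with 5% MTT; absorbance read at 570 nm.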

For the next assay, the system named is HCT116. The assay is described as follows: MTT anti-tumour cell proliferation in vitro, HCT116. The format is cell-based. The following applies: Homo sapiens, HCT-116, 36 h, read-out: Cells IC50 (μM) HCT116. A digest of the protocol:
as §1

Molecules are shown by their SMILES.

With `CNC(=O)c1nn(C)c2c1C(C)(C)Cc1cnc(Nc3ccc(N4CCN(C)CC4)cc3)nc1-2` [Milciclib], the concentration for half-maximal inhibition (IC50) on CDK2 amounted to 52.7 ± 3.1 nM; in the assay with A549, 3.7 ± 0.4 µM; in the assay with HCT116 it was 1.1 ± 0.3 µM.
